Data as given in ChEMBL document CHEMBL1811757, “Discovery of naturally occurring aurones that are potent allosteric inhibitors of hepatitis C virus RNA-dependent RNA polymerase” (J Med Chem, 2011).
Active and inactive are the calls of the source. No cut-off for these calls is given here.

Columns and labels:
[1] = Inhibition of HCV genotype 1b J4 N-terminal His-tagged NS5Bdelta21 polymerase expressed in Escherichia coli C41(DE3) assessed as amount of double-stranded RNA synthesis; parameters: species or system Hepatitis C virus isolate HC-J4
[2] = test system: Hepatitis C virus isolate HC-J4; experiment: Inhibition of HCV genotype 1b J4 N-terminal His-tagged NS5Bdelta21 polymerase expressed in Escherichia coli C41(DE3) assessed as amount of double-stranded RNA synthesis at 20 uM
Huh-7 = experiment: Cytotoxicity against human HuH7 cells up to 512 uM after 72 hrs by MTT assay; type: cell-based; details: huh-7, 72 h
In short: (§1)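 Cells trypsinized in exponential growth and plated at 2000 (HuH7) or 1000 (HEK293) per well. Allowed to attach 96 h at 37°C, 5% CO2. Drug diluted in medium with 1% DMSO final, then 72 h at 37°C, 5% CO2. Viability read by MTT colorimetric assay.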

HEK293 = experiment: Cytotoxicity against human HEK293 cells up to 512 uM after 72 hrs by MTT assay; type: cell-based; details: hek293, 72 h; in short: as §1
Hepatitis C virus = experiment: Antiviral activity against HCV JFH-1 assessed as inhibition of viral replication by cell based assay; type: functional, organism-based, Hepacivirus hominis
[3] = test system: Hepatitis C virus isolate HC-J4; experiment: Ratio of IC50 for HCV genotype 1b J4 NS5Bdelta21 polymerase P495L mutant to IC50 for HCV genotype 1b J4 wild type N-terminal His-tagged NS5Bdelta21 polymerase
In short: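 IC50 measured in cell-free poly U/ATP double-stranded RNA synthesis assay for purified His-tagged NS5BΔ21 P495L mutant and wild type, both prepared identically by Ni-NTA purification. Mutant IC50 divided by wild-type IC50 and reported as fold difference. A Thumb Pocket I benzimidazole inhibitor served as control.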

[4] = test system: RNA-directed RNA polymerase (Hepacivirus hominis), O39930 [H95Q]; experiment: Inhibition of HCV genotype 1b J4 NS5Bdelta21 polymerase H95Q mutant expressed in Escherichia coli C41(DE3) assessed as amount of double-stranded RNA synthesis; details: Hepatitis C virus isolate HC-J4
RNA-directed RNA polymerase (Hepacivirus hominis), O39930 [H95Q], sequence (O39930 entry or part of it H95Q): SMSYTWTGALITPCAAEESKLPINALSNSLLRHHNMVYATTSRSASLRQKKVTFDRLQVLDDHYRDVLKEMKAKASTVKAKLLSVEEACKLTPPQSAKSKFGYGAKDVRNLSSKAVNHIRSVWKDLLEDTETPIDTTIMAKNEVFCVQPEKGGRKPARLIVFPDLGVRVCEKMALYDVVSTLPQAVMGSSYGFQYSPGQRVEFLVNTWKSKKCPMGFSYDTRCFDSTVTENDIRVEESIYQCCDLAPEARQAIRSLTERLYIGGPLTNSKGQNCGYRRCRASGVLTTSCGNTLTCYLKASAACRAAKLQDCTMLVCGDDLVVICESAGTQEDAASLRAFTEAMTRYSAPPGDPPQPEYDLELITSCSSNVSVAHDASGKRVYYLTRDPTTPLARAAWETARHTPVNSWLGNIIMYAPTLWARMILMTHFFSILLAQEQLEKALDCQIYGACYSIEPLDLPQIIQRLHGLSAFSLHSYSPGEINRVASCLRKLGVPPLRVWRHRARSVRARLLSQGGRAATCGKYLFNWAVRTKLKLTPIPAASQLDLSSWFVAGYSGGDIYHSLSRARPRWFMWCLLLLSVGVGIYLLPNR
In short: (§2)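 N-terminal His6-tagged NS5BΔ21 (C-terminal 21 residues removed) point mutants, made by site-directed mutagenesis, sequence-verified and purified like wild type: Ni-NTA affinity, imidazole elution, dialysis into Tris pH 7.5/sodium acetate/DTT/EDTA/10% glycerol. Cell-free assay quantifies double-stranded RNA synthesized on poly U homopolymeric template with ATP. IC50 determined per mutant.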

[5] = test system: RNA-directed RNA polymerase (Hepacivirus hominis), O39930 [C316Y]; experiment: Inhibition of HCV genotype 1b J4 NS5Bdelta21 polymerase C316Y mutant expressed in Escherichia coli C41(DE3) assessed as amount of double-stranded RNA synthesis; details: Hepatitis C virus isolate HC-J4; in short: as §2
RNA-directed RNA polymerase (Hepacivirus hominis), O39930 [C316Y], sequence (O39930 entry or part of it C316Y): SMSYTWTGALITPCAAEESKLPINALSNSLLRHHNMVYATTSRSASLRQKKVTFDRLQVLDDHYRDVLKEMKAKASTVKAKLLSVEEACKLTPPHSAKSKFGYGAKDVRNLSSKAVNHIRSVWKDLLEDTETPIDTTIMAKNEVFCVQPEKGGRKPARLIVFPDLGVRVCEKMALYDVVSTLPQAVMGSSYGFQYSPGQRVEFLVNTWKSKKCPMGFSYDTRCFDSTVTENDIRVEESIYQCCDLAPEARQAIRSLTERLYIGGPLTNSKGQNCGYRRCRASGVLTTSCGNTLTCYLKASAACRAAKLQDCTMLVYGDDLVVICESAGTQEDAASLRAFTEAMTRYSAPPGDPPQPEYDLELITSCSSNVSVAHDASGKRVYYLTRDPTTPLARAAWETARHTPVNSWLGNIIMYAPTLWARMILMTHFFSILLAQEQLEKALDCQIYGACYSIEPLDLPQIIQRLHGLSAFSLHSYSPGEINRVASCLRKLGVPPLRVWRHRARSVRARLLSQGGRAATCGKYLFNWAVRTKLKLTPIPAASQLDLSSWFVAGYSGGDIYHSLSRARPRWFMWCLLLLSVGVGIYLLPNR

[6] = test system: RNA-directed RNA polymerase (Hepacivirus hominis), O39930 [M423T]; experiment: Inhibition of HCV genotype 1b J4 NS5Bdelta21 polymerase M423T mutant expressed in Escherichia coli C41(DE3) assessed as amount of double-stranded RNA synthesis; details: Hepatitis C virus isolate HC-J4; in short: as §2
RNA-directed RNA polymerase (Hepacivirus hominis), O39930 [M423T], sequence (O39930 entry or part of it M423T): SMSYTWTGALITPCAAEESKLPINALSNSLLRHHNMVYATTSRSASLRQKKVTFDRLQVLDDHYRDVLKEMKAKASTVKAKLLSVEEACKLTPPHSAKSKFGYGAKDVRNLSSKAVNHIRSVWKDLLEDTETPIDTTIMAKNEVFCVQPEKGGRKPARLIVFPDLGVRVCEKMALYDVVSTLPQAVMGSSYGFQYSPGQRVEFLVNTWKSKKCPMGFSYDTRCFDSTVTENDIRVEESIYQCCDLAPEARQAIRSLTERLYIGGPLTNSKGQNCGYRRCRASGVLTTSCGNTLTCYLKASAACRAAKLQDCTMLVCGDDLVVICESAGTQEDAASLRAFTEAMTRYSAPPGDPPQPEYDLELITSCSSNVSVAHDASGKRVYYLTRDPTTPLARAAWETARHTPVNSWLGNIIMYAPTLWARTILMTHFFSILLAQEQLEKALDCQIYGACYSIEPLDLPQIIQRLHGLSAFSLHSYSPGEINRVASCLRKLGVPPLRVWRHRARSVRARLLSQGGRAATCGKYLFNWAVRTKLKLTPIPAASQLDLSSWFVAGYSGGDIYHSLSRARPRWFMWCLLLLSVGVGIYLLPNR

SMILES	IC50 [1] [µM]	inhibition [2] [%]	Activity (Huh-7)	Activity (HEK293)	IC50 (Hepatitis C virus) [µM]	Ratio IC50 [3]	inhibition [4]	inhibition [5]	inhibition [6]
O=C1/C(=C/c2ccccc2F)Oc2cccc(O)c21	> 20	58	Non-toxic	Non-toxic	–	–	–	–	–
CC(C)c1ccc(/C=C2\Oc3cccc(O)c3C2=O)cc1	> 20	29.9	Non-toxic	Non-toxic	–	–	–	–	–
O=C1/C(=C/c2ccc(O)cc2)Oc2cccc(O)c21	5.9	60	Non-toxic	Non-toxic	18	6	Active	Active	Active
O=C1/C(=C/c2ccccc2O)Oc2cc(O)cc(O)c21	> 20	33	Non-toxic	Non-toxic	–	–	–	–	–
O=C1/C(=C/c2ccccc2)Oc2cc(O)cc(O)c21	15.1	59	Non-toxic	Non-toxic	–	–	–	–	–
O=C1/C(=C/c2ccccc2O)Oc2cccc(O)c21	11.1	56	Non-toxic	Non-toxic	–	–	–	–	–
COc1ccc(/C=C2\Oc3cccc(O)c3C2=O)c(OC)c1	9.7	75	Non-toxic	Non-toxic	–	–	–	–	–
CC(C)c1ccc(/C=C2\Oc3cc(O)cc(O)c3C2=O)cc1	3.1	78	Non-toxic	Non-toxic	–	–	–	–	–
COc1cc(OC)c2c(c1)O/C(=C\c1ccc(C)cc1C)C2=O	> 20	14	Non-toxic	Non-toxic	–	–	–	–	–
O=C1/C(=C/c2ccc(F)cc2)Oc2cc(O)cc(O)c21	11.2	80	Non-toxic	Non-toxic	–	–	–	–	–
CC(=O)Nc1ccc(-c2ccc(Cl)cc2)c(COc2ccc(-c3nc4cc(C(=O)O)ccc4n3C3CCCCC3)cc2)c1	–	–	–	–	–	10	–	–	–
O=C1/C(=C/c2ccc(O)c(O)c2)Oc2cc(O)cc(O)c21 [AUREUSIDIN]	5.4	85	–	–	–	–	–	–	–
CC(C)(C)c1ccc(/C=C2\Oc3cccc(O)c3C2=O)cc1	> 20	60.8	Non-toxic	Non-toxic	–	–	–	–	–
O=C1/C(=C/c2cccc(O)c2)Oc2cc(O)ccc21	> 20	10	Non-toxic	Non-toxic	–	–	–	–	–
O=C1/C(=C/c2ccccc2)Oc2cccc(O)c21	14.6	57	Non-toxic	Non-toxic	–	–	–	–	–
COc1cc(OC)c2c(c1)O/C(=C\c1ccccc1O)C2=O	> 20	0.7	Non-toxic	Non-toxic	–	–	–	–	–
COc1cc(OC)c2c(c1)O/C(=C\c1cccc(O)c1)C2=O	> 20	11	Non-toxic	Non-toxic	–	–	–	–	–
O=C1/C(=C/c2ccc(O)cc2O)Oc2cc(O)cc(O)c21	5.8	81	Non-toxic	Non-toxic	–	–	–	–	–
CCCCc1ccc(/C=C2\Oc3cccc(O)c3C2=O)cc1	> 20	42.7	Non-toxic	Non-toxic	–	–	–	–	–
O=C1/C(=C/c2ccccc2O)Oc2cc(O)ccc21	> 20	18	Non-toxic	Non-toxic	–	–	–	–	–
Cc1ccc(/C=C2\Oc3cccc(O)c3C2=O)c(C)c1	5.8	64	Non-toxic	Non-toxic	–	–	–	–	–
O=C1/C(=C/c2ccc(N3CCOCC3)cc2)Oc2cc(O)cc(O)c21	11.4	66	Non-toxic	Non-toxic	–	–	–	–	–

Second part, led by results:

IC50 [1] [µM]	inhibition [2] [%]	SMILES	Activity (Huh-7)	Activity (HEK293)	IC50 (Hepatitis C virus) [µM]	Ratio IC50 [3]	inhibition [4]	inhibition [5]	inhibition [6]
> 20	–	CCCCc1ccc(/C=C2\Oc3cc(F)cc(F)c3C2=O)cc1	Non-toxic	Non-toxic	–	–	–	–	–
> 20	37	O=C1/C(=C/c2cccc(O)c2)Oc2cccc(O)c21	Non-toxic	Non-toxic	–	–	–	–	–
> 20	52	COc1cc(OC)c(/C=C2\Oc3cccc(O)c3C2=O)c(OC)c1	Non-toxic	Non-toxic	–	–	–	–	–
> 20	47	COc1cccc(OC)c1/C=C1\Oc2cccc(O)c2C1=O	Non-toxic	Non-toxic	–	–	–	–	–
> 20	37	COc1cc(OC)c2c(c1)O/C(=C\c1ccc(O)cc1)C2=O	Non-toxic	Non-toxic	–	–	–	–	–
2.6	94	O=C1/C(=C/c2ccc(O)cc2O)Oc2cccc(O)c21	Non-toxic	Non-toxic	–	–	–	–	–
3.8	94	CN1CCN(c2ccc(/C=C3\Oc4cccc(O)c4C3=O)cc2)CC1	Non-toxic	Non-toxic	–	–	–	–	–
2.2	95	CCCCn1cc(/C=C2\Oc3cc(O)cc(O)c3C2=O)c2ccccc21	Non-toxic	Non-toxic	–	–	–	–	–
> 20	74	COc1cccc(/C=C2\Oc3cc(O)cc(O)c3C2=O)c1OC	Non-toxic	Non-toxic	–	–	–	–	–
9.7	61	O=C1/C(=C/c2ccc(O)cc2)Oc2cc(O)cc(O)c21	Non-toxic	Non-toxic	40	–	–	–	–
2.5	93	CCCCc1ccc(/C=C2\Oc3cc(O)cc(O)c3C2=O)cc1	Non-toxic	Non-toxic	–	–	–	–	–
> 20	–	CCCCc1ccc(/C=C2\Oc3ccccc3C2=O)cc1	Non-toxic	Non-toxic	–	–	–	–	–
2.3	92	O=C1/C(=C/c2ccc(C3CCCCC3)cc2)Oc2cc(O)cc(O)c21	Non-toxic	Non-toxic	–	–	–	–	–
> 20	2	COc1cc(OC)c2c(c1)O/C(=C\c1ccc(C3CCCCC3)cc1)C2=O	Non-toxic	Non-toxic	–	–	–	–	–
3.6	79	CCc1ccc(/C=C2\Oc3cc(O)cc(O)c3C2=O)cc1	Non-toxic	Non-toxic	–	–	–	–	–
> 20	10	O=C1/C(=C/c2ccc(F)cc2F)Oc2cccc(F)c21	Non-toxic	Non-toxic	–	–	–	–	–
> 20	50	COc1ccc(/C=C2\Oc3cc(O)cc(O)c3C2=O)c(OC)c1OC	Non-toxic	Non-toxic	–	–	–	–	–
> 20	35	O=C1/C(=C/c2ccc(O)cc2)Oc2cc(O)ccc21	Non-toxic	Non-toxic	–	–	–	–	–
> 20	3	CCCCc1ccc(/C=C2\Oc3cc(OC)cc(OC)c3C2=O)cc1	Non-toxic	Non-toxic	–	–	–	–	–
> 20	3	O=C1/C(=C/c2ccc(C3CCCCC3)cc2)Oc2cc(OCc3ccccc3)cc(OCc3ccccc3)c21	Non-toxic	Non-toxic	–	–	–	–	–
